In data set [1] the test system is P388. Briefly: Antitumor activity against mouse P388 cells allografted in CD2F1 mouse assessed as increase in mouse survival at 100 mg/kg, ip of total 9 doses starting 24 hrs post tumor inoculation measured on day 5 of inoculation relative to control. Format: functional. Particulars: route intraperitoneal. In a few lines:
(§1)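 Male CD2F1 mice inoculated ip with 6×10^6 P388 leukemia cells. Dosing was ip as a suspension in distilled water–Tween 80, nine daily doses starting 24 h after inoculation. Activity was read as median survival time of treated vs control mice (% T/C); % T/C ≥ 120 was considered significant. Groups were 6 mice.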

In data set [2] the test system is Mus musculus. As to the kind of experiment: Toxicity in mouse P388 cells allografted CD2F1 mouse assessed as body weight loss at 100 mg/kg, ip of total 9 doses starting 24 hrs post tumor inoculation measured on day 5 of inoculation relative to control. Set-up: dose 100 mg/kg, route intraperitoneal. The note with it: in vivo. Format: organism-based. In a few lines: (§2)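 Male CD2F1 mice inoculated ip with 6×10^6 P388 leukemia cells. Compounds given ip as distilled water–Tween 80 suspension, nine daily doses starting 24 h after inoculation; six mice per dose group. Treated-minus-control body-weight change (T − C) and toxicity-day survivors recorded on day 5 (4 days after first dose).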

The subject of data set [3] is Mus musculus. Briefly: Toxicity in mouse P388 cells allografted CD2F1 mouse assessed as body weight loss at 50 mg/kg, ip of total 9 doses starting 24 hrs post tumor inoculation measured on day 5 of inoculation relative to control. Set-up: dose 50 mg/kg, route intraperitoneal. The note with it: in vivo. It is filed as organism-based. Summed up:
as §2

Data set [4] concerns Mus musculus. Briefly: Toxicity in mouse P388 cells allografted CD2F1 mouse assessed as mouse survival at 100 mg/kg, ip of total 9 doses starting 24 hrs post tumor inoculation measured on day 5 of inoculation relative to control. It is filed as organism-based. Set-up: dose 100 mg/kg, route intraperitoneal. Particulars: in vivo. Summed up: (§3)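 Male CD2F1 mice bearing ip P388 leukemia (6×10^6 cells) were dosed ip with nine daily doses in distilled water–Tween 80 suspension, starting 24 h after inoculation. Survivors per group of 6 were counted on day 5, i.e. 4 days after the first dose. Body-weight change of treated minus control mice was also recorded.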

Data set [5] deals with Mus musculus. As to the kind of experiment: Toxicity in mouse P388 cells allografted CD2F1 mouse assessed as body weight loss at 25 mg/kg, ip of total 9 doses starting 24 hrs post tumor inoculation measured on day 5 of inoculation relative to control. The note with it: in vivo. Set-up: dose 25 mg/kg, route intraperitoneal. It is filed as organism-based. In a few lines:
as §2

For data set [6], the system named is Mus musculus. As to the kind of experiment: Toxicity in mouse P388 cells allografted CD2F1 mouse assessed as body weight loss at 200 mg/kg, ip of total 9 doses starting 24 hrs post tumor inoculation measured on day 5 of inoculation relative to control. Format: organism-based. Set-up: dose 200 mg/kg, route intraperitoneal. The note with it: in vivo. In a few lines: as §2

Data set [7] relates to Mus musculus. Briefly: Toxicity in mouse P388 cells allografted CD2F1 mouse assessed as mouse survival at 25 mg/kg, ip of total 9 doses starting 24 hrs post tumor inoculation measured on day 5 of inoculation relative to control. Set-up: dose 25 mg/kg, route intraperitoneal. Particulars: in vivo. It is filed as organism-based. In a few lines:
as §3

For data set [8], the system named is P388. As to the kind of experiment: Antitumor activity against mouse P388 cells allografted in CD2F1 mouse assessed as increase in mouse survival at 200 mg/kg, ip of total 9 doses starting 24 hrs post tumor inoculation measured on day 5 of inoculation relative to control. The note with it: route intraperitoneal. Format: functional. In a few lines:
as §1

For data set [9], the system named is P388. As to the kind of experiment: Antitumor activity against mouse P388 cells allografted in CD2F1 mouse assessed as increase in mouse survival at 50 mg/kg, ip of total 9 doses starting 24 hrs post tumor inoculation measured on day 5 of inoculation relative to control. Format: functional. The note with it: route intraperitoneal. Summed up:
as §1

Data set [10] has as its system Mus musculus. Briefly: Toxicity in mouse P388 cells allografted CD2F1 mouse assessed as mouse survival at 50 mg/kg, ip of total 9 doses starting 24 hrs post tumor inoculation measured on day 5 of inoculation relative to control. Format: organism-based. Set-up: dose 50 mg/kg, route intraperitoneal. Particulars: in vivo. Summed up: as §3
Data set [11] deals with Mus musculus. Briefly: Toxicity in mouse P388 cells allografted CD2F1 mouse assessed as body weight loss at 12.5 mg/kg, ip of total 9 doses starting 24 hrs post tumor inoculation measured on day 5 of inoculation relative to control. It is filed as organism-based. Set-up: dose 12.5 mg/kg, route intraperitoneal. Particulars: in vivo. Summed up:
as §2

Data set [12] concerns P388. As to the kind of experiment: Antitumor activity against mouse P388 cells allografted in CD2F1 mouse assessed as increase in mouse survival at 25 mg/kg, ip of total 9 doses starting 24 hrs post tumor inoculation measured on day 5 of inoculation relative to control. It is filed as functional. Particulars: route intraperitoneal. Summed up:
as §1

Data set [13] deals with Mus musculus. Briefly: Toxicity in mouse P388 cells allografted CD2F1 mouse assessed as mouse survival at 12.5 mg/kg, ip of total 9 doses starting 24 hrs post tumor inoculation measured on day 5 of inoculation relative to control. Set-up: dose 12.5 mg/kg, route intraperitoneal. The note with it: in vivo. It is filed as organism-based. Summed up: as §3
For data set [14], the system named is Mus musculus. As to the kind of experiment: Toxicity in mouse P388 cells allografted CD2F1 mouse assessed as mouse survival at 200 mg/kg, ip of total 9 doses starting 24 hrs post tumor inoculation measured on day 5 of inoculation relative to control. Format: organism-based. The note with it: in vivo. Set-up: dose 200 mg/kg, route intraperitoneal. In a few lines: as §3

Data set [15] deals with P388. Briefly: Antitumor activity against mouse P388 cells allografted in CD2F1 mouse assessed as increase in mouse survival at 12.5 mg/kg, ip of total 9 doses starting 24 hrs post tumor inoculation measured on day 5 of inoculation relative to control. Format: functional. The note with it: route intraperitoneal. Summed up: as §1
In data set [16] the test system is Mus musculus. Briefly: Toxicity in mouse P388 cells allografted CD2F1 mouse assessed as body weight loss at 7.5 mg/kg, ip of total 9 doses starting 24 hrs post tumor inoculation measured on day 5 of inoculation relative to control. Format: organism-based. Set-up: dose 7.5 mg/kg, route intraperitoneal. The note with it: in vivo. Summed up: as §2
Data set [17] concerns Mus musculus. Briefly: Toxicity in mouse P388 cells allografted CD2F1 mouse assessed as body weight loss at 120 mg/kg, ip of total 9 doses starting 24 hrs post tumor inoculation measured on day 5 of inoculation relative to control. It is filed as organism-based. Set-up: dose 120 mg/kg, route intraperitoneal. Particulars: in vivo. Summed up: as §2
Data set [18] deals with Mus musculus. Briefly: Toxicity in mouse P388 cells allografted CD2F1 mouse assessed as body weight loss at 15 mg/kg, ip of total 9 doses starting 24 hrs post tumor inoculation measured on day 5 of inoculation relative to control. Format: organism-based. Set-up: dose 15 mg/kg, route intraperitoneal. Particulars: in vivo. In a few lines: as §2
The subject of data set [19] is P388. Briefly: Antitumor activity against mouse P388 cells allografted in CD2F1 mouse assessed as increase in mouse survival at 7.5 mg/kg, ip of total 9 doses starting 24 hrs post tumor inoculation measured on day 5 of inoculation relative to control. Format: functional. Particulars: route intraperitoneal. Summed up: as §1
Data set [20] concerns Mus musculus. As to the kind of experiment: Toxicity in mouse P388 cells allografted CD2F1 mouse assessed as mouse survival at 30 mg/kg, ip of total 9 doses starting 24 hrs post tumor inoculation measured on day 5 of inoculation relative to control. It is filed as organism-based. Set-up: dose 30 mg/kg, route intraperitoneal. Particulars: in vivo. Summed up:
as §3

For data set [21], the system named is Mus musculus. As to the kind of experiment: Toxicity in mouse P388 cells allografted CD2F1 mouse assessed as body weight loss at 60 mg/kg, ip of total 9 doses starting 24 hrs post tumor inoculation measured on day 5 of inoculation relative to control. Format: organism-based. Set-up: dose 60 mg/kg, route intraperitoneal. Particulars: in vivo. In a few lines:
as §2

Data set [22] concerns Mus musculus. Briefly: Toxicity in mouse P388 cells allografted CD2F1 mouse assessed as body weight loss at 30 mg/kg, ip of total 9 doses starting 24 hrs post tumor inoculation measured on day 5 of inoculation relative to control. Format: organism-based. Set-up: dose 30 mg/kg, route intraperitoneal. The note with it: in vivo. Summed up:
as §2

Data set [23] concerns P388. Briefly: Antitumor activity against mouse P388 cells allografted in CD2F1 mouse assessed as increase in mouse survival at 15 mg/kg, ip of total 9 doses starting 24 hrs post tumor inoculation measured on day 5 of inoculation relative to control. Particulars: route intraperitoneal. It is filed as functional. In a few lines: as §1
The test system of data set [24] is Mus musculus. Briefly: Toxicity in mouse P388 cells allografted CD2F1 mouse assessed as mouse survival at 15 mg/kg, ip of total 9 doses starting 24 hrs post tumor inoculation measured on day 5 of inoculation relative to control. Format: organism-based. Set-up: dose 15 mg/kg, route intraperitoneal. Particulars: in vivo. Summed up:
as §3

For data set [25], the system named is P388. Briefly: Antitumor activity against mouse P388 cells allografted in CD2F1 mouse assessed as increase in mouse survival at 60 mg/kg, ip of total 9 doses starting 24 hrs post tumor inoculation measured on day 5 of inoculation relative to control. Format: functional. Particulars: route intraperitoneal. In a few lines: as §1
In data set [26] the test system is Mus musculus. Briefly: Toxicity in mouse P388 cells allografted CD2F1 mouse assessed as mouse survival at 7.5 mg/kg, ip of total 9 doses starting 24 hrs post tumor inoculation measured on day 5 of inoculation relative to control. It is filed as organism-based. Set-up: dose 7.5 mg/kg, route intraperitoneal. Particulars: in vivo. Summed up: as §3
The test system of data set [27] is P388. Briefly: Antitumor activity against mouse P388 cells allografted in CD2F1 mouse assessed as increase in mouse survival at 30 mg/kg, ip of total 9 doses starting 24 hrs post tumor inoculation measured on day 5 of inoculation relative to control. Format: functional. The note with it: route intraperitoneal. Summed up:
as §1

This passage reports T/C and Activity results from ChEMBL document CHEMBL3243962, “Antileukemic activity of derivatives of 1,2-dimethyl-3,4-bis(hydroxymethyl)-5-phenylpyrrole bis(N-methylcarbamate)” (J Med Chem, 1979).

For `CNC(=O)OCc1c(COC(=O)NC)c(-c2ccc(Sc3ccccc3)cc2)n(C)c1C`, the T/C in data set [1] stood at 171%; in data set [8] it was 108%; in [9], 162%; in data set [12], 146%; in data set [15], 142%. Also, the Activity is on record as 3.3 g in [2]; 2.1 g in data set [3]; “Non-toxic” in data set [4]; 2.1 g in data set [5]; 3 g in [6]; “Non-toxic” in [7]. Also, the Activity entry in data set [10] was “Non-toxic”; in [11], 0.9 g; in [13], “Non-toxic”; in data set [14], “Non-toxic”.
`CCCCOc1ccc(-c2c(COC(=O)NC)c(COC(=O)NC)c(C)n2C)cc1`: the Activity in data set [16] was 1.3 g; in [17], 3.4 g; in [18], 2.1 g; in [20], “Non-toxic”; in [21], 4.1 g; in data set [22], 2.8 g. In addition, the Activity result in [24] and in data set [26] was “Non-toxic” each time. Also, the T/C in data set [19] is 137%; in data set [23], 146%; in data set [25], 90%; in data set [27] it was 144%.
